Data from ChEMBL document CHEMBL1144943, “New amide-bearing benzolactam-based protein kinase C modulators induce enhanced secretion of the amyloid precursor protein metabolite sAPPalpha” (J Med Chem, 2003).

Columns and labels:
AG06848 cell line = assay: Ability to enhance […] secretion using human fibroblast AG06848 cell line at 1 uM concentration; format: functional; parameters: unit not given here
How it was run: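 AD-patient fibroblasts (AG06848) grown to confluence (about 4–5 days), switched to serum-free DMEM for 2 h, then exposed to 1 μM compound for 3 h with DMSO (below 1%) as solvent control. sAPPα in conditioned medium measured by SDS-PAGE immunoblot with antibody 6E10, loading corrected for total cell protein. Densitometry expressed relative to DMSO-treated cells; 3–6 independent experiments.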

Mus musculus [1] = organism: Mus musculus; assay: Compound was evaluated for induction of hyperplasia after four applications at dose 1 (micro/application); 1-2; format: functional
Mus musculus [2] = organism: Mus musculus; assay: Compound was evaluated for induction of hyperplasia after four applications at dose 10 (micro/application); 1-3; format: functional
Mus musculus [3] = organism: Mus musculus; assay: Compound was evaluated for induction of hyperplasia after four applications at dose 3 (micro/application); 1-2; format: functional
Mus musculus [4] = organism: Mus musculus; assay: Compound was evaluated for induction of hyperplasia after single application at dose 1 (micro/application); 1-2; format: functional
Mus musculus [5] = organism: Mus musculus; assay: Compound was evaluated for induction of hyperplasia after single application at dose 10 (micro/application); 1-2; format: functional
Mus musculus [6] = organism: Mus musculus; assay: Compound was evaluated for induction of hyperplasia after single application at dose 3 (micro/application); 1-2; format: functional
[7] = target: Protein kinase C alpha type (Homo sapiens, UniProt P17252); assay: Displacement of PDBU from recombinant Protein kinase C alpha with phosphatidylserine
Mus musculus [8] = organism: Mus musculus; assay: Compound was evaluated for induction of hyperplasia after four application at dose 10 (micro/application); format: functional
Mus musculus [9] = organism: Mus musculus; assay: Compound was evaluated for induction of hyperplasia after four application at dose 100 (micro/application); format: functional
Mus musculus [10] = organism: Mus musculus; assay: Compound was evaluated for induction of hyperplasia after four application at dose 3 (micro/application); format: functional
Mus musculus [11] = organism: Mus musculus; assay: Compound was evaluated for induction of hyperplasia after four application at dose 30 (micro/application); format: functional
Mus musculus [12] = organism: Mus musculus; assay: Compound was evaluated for induction of hyperplasia after four application at dose 300 (micro/application); format: functional
Mus musculus [13] = organism: Mus musculus; assay: Compound was evaluated for induction of hyperplasia after single application at dose 300 (micro/application); format: functional
Mus musculus [14] = organism: Mus musculus; assay: Compound was evaluated for induction of hyperplasia after single application at dose 10 (micro/application); format: functional
Mus musculus [15] = organism: Mus musculus; assay: Compound was evaluated for induction of hyperplasia after single application at dose 100 (micro/application); format: functional
Mus musculus [16] = organism: Mus musculus; assay: Compound was evaluated for induction of hyperplasia after single application at dose 3 (micro/application); format: functional
Mus musculus [17] = organism: Mus musculus; assay: Compound was evaluated for induction of hyperplasia after single application at dose 30 (micro/application); format: functional

Question: CC(C)[C@H]1C(=O)N[C@H](CO)Cc2cc(NC(=O)CCCCc3ccc(C(F)(F)F)cc3)ccc2N1C was tested. Which Activity (AG06848 cell line) did it give?
Answer: 30

Question: And the Epidermal thickness (Mus musculus [1])?
Answer: 1

Question: And the Epidermal thickness (Mus musculus [2])?
Answer: 1

Question: And the Epidermal thickness (Mus musculus [3])?
Answer: 1

Question: What about the Epidermal thickness (Mus musculus [4]) of the same compound?
Answer: 1

Question: What about the Epidermal thickness (Mus musculus [5]) of the same compound?
Answer: 1

Question: What about the Epidermal thickness (Mus musculus [6]) of the same compound?
Answer: 1

Question: What about the Ki [7] of the same compound?
Answer: 12.5 nM

Question: For CC(C)[C@H]1C(=O)N[C@H](CO)Cc2cc(NC(=O)CCCCc3ccc(CCC(F)(F)C(F)(F)C(F)(F)C(F)(F)C(F)(F)C(F)(F)F)cc3)ccc2N1C, which Activity (AG06848 cell line) is on record?
Answer: 20

Question: What about the Ki [7] of the same compound?
Answer: 9.2 nM

Question: With CC(C)[C@H]1C(=O)N[C@H](CO)Cc2cc(NC(=O)/C=C/C=C/c3ccc(/C=C/C(F)(F)C(F)(F)C(F)(F)C(F)(F)C(F)(F)C(F)(F)F)cc3)ccc2N1C as the compound, how does the Activity (AG06848 cell line) read?
Answer: 10

Question: And the Ki [7]?
Answer: 11.2 nM

Question: Which results are given for CC(C)[C@H]1C(=O)N[C@H](CO)Cc2cc(NC(=O)/C=C/C=C/c3cc(C(F)(F)F)cc(C(F)(F)F)c3)ccc2N1C?
Answer: Activity (AG06848 cell line): 20; Ki [7]: 5.6 nM

Question: Which Activity (AG06848 cell line) does the source give for CC(C)[C@H]1C(=O)N[C@H](CO)Cc2cc(NC(=O)/C=C/C=C/c3ccc(C(F)(F)F)cc3)ccc2N1C here?
Answer: 40

Question: And the Epidermal thickness (Mus musculus [8])?
Answer: 1

Question: What about the Epidermal thickness (Mus musculus [9]) of the same compound?
Answer: 2

Question: And the Epidermal thickness (Mus musculus [10])?
Answer: 1

Question: What about the Epidermal thickness (Mus musculus [11]) of the same compound?
Answer: 1

Question: What about the Epidermal thickness (Mus musculus [12]) of the same compound?
Answer: 3

Question: What about the Epidermal thickness (Mus musculus [13]) of the same compound?
Answer: 2

Question: What about the Epidermal thickness (Mus musculus [14]) of the same compound?
Answer: 1

Question: What about the Epidermal thickness (Mus musculus [15]) of the same compound?
Answer: 1

Question: What about the Epidermal thickness (Mus musculus [16]) of the same compound?
Answer: 1

Question: What about the Epidermal thickness (Mus musculus [17]) of the same compound?
Answer: 1

Question: What about the Ki [7] of the same compound?
Answer: 11.9 nM

Question: With CC(C)[C@H]1C(=O)N[C@H](CO)Cc2cc(NC(=O)/C=C/C=C/c3ccccc3)ccc2N1C as the compound, how does the Activity (AG06848 cell line) read?
Answer: 20

Question: And the Ki [7]?
Answer: 15.8 nM

Question: What does the source list for CC(C)[C@H]1C(=O)N[C@H](CO)Cc2cc(NC(=O)CCCCc3cc(C(F)(F)F)cc(C(F)(F)F)c3)ccc2N1C?
Answer: Activity (AG06848 cell line): 0; Ki [7]: 7.8 nM

Question: Which Activity (AG06848 cell line) does the source give for CC(C)[C@H]1C(=O)N[C@H](CO)Cc2cc(NC(=O)CCCCc3ccccc3)ccc2N1C here?
Answer: 30

Question: What about the Ki [7] of the same compound?
Answer: 34.2 nM

Question: Which Activity (AG06848 cell line) does the source give for CCCCCC(=O)Nc1ccc2c(c1)C[C@@H](CO)NC(=O)[C@H](C(C)C)N2C here?
Answer: 30

Question: Which Activity (AG06848 cell line) does the source give for C/C=C/C=C/C(=O)Nc1ccc2c(c1)C[C@@H](CO)NC(=O)[C@H](C(C)C)N2C here?
Answer: 10

Question: What about the Ki [7] of the same compound?
Answer: 1970 nM

Question: How did the Activity (AG06848 cell line) turn out when CCCCCCCCC#Cc1ccc2c(c1)C[C@@H](CO)NC(=O)[C@H](C(C)C)N2C was run?
Answer: 0
